Calls of active or inactive are those of the source. The rule behind the calls is not given here.
Legend:
[1] = test system: NCI-H460; assay: Antiproliferative activity against human NCI-H460 cells by MTT assay; format: functional, cell-based
Method in brief: (§1)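 Cell lines cultured in RPMI 1640 with 10% FBS. Viability read by MTT (5 mg/mL, 4 h at 37 °C), with formazan dissolved in DMSO and absorbance taken at 490 nm. Viability (%) = A490 treated / A490 control × 100. IC50 taken from dose-response curves, from three independent experiments each run in triplicate.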

[2] = test system: MGC-803; assay: Antiproliferative activity against human MGC803 cells by MTT assay; format: functional, cell-based; method in brief: as §1
[3] = test system: HepG2; assay: Antiproliferative activity against human HepG2 cells by MTT assay; format: functional, cell-based; method in brief: as §1
[4] = test system: T-24; assay: Antiproliferative activity against human T24 cells by MTT assay; format: functional, cell-based; method in brief: as §1
[5] = test system: HeLa; assay: Antiproliferative activity against human HeLa cells by MTT assay; format: functional, cell-based; method in brief: as §1
[6] = test system: HepG2; assay: Antitumor activity against human HepG2 cells xenografted in BALB/C nude mouse assessed as tumor growth inhibition at 6 mg/kg, ip administered every 2 days for 16 days relative to control; format: functional; details: read-out: TGI
Method in brief: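 Male BALB/C nude mice, 6 weeks old, given subcutaneous flank injection of 5 × 10^6 HepG2 cells; tumors of 80−200 mm3 randomized, n = 6/group. Dosing ip every other day, vehicle 5% DMSO in saline (v/v). Tumor length and width measured three times a week, volume V = lw2/2; growth inhibition expressed versus vehicle group. Body weight also recorded.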

[7] = biological target: Cellular tumor antigen p53 (Homo sapiens) (UniProt P04637); assay: Activation of p53 in human T24 cells assessed as p53 phosphorylation after 24 hrs by Western blot analysis; format: cell-based
Chain of Cellular tumor antigen p53 (Homo sapiens) (P04637 whole entry, looked up): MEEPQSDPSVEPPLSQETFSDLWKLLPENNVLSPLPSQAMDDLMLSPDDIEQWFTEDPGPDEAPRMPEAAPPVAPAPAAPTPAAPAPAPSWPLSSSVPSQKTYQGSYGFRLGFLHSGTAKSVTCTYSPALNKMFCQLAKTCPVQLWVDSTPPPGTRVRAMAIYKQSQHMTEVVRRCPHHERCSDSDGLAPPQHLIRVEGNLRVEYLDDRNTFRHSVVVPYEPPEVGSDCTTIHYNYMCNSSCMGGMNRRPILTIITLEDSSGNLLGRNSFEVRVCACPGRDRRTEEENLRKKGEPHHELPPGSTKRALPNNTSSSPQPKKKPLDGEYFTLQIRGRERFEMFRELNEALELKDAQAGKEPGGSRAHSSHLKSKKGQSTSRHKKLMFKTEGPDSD
Method in brief: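 T24 cells, 3 × 10^5 per well, grown to 85−95% confluence, then exposed to 0−10 μM for 24 h. Whole-cell extracts in sample buffer run on SDS-polyacrylamide gels and transferred to nitrocellulose. Blots probed with primary antibodies and AP-linked anti-rabbit IgG, detected by ECL. Blots stripped and reprobed for β-actin as loading control.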

[8] = test system: T-24; assay: Effect on p53 expression in human T24 cells up to 10 uM after 24 hrs by Western blot analysis; format: functional, cell-based
Method in brief: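 T24 cells (3 × 10^5 per well) grown to 85–95% confluence, then exposed 24 h to 0–10 μM. Whole-cell extracts run on SDS-PAGE and blotted to nitrocellulose. Probed with the indicated antibodies and AP-linked anti-rabbit IgG, with ECL detection. Blots stripped and reprobed for β-actin as loading control.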

Row | Structure (SMILES) | IC50 [1] [µM] | IC50 [2] [µM] | IC50 [3] [µM] | IC50 [4] [µM] | IC50 [5] [µM] | inhibition in vivo at 6 mg/kg [6] [%] | Activity [7] | Activity [8]
1 | O=c1c2cc(Cl)ccc2nc2c3ccccc3c(N3CCOCC3)nn12 | > 100 | > 100 | > 100 | > 100 | > 100 | – | – | –
2 | CN1CCN(c2nn3c(=O)c4cc(Cl)ccc4nc3c3ccccc23)CC1 | 70.4 | 66.1 | 57.6 | 30.7 | > 100 | – | – | –
3 | CC[C@@]1(O)C(=O)OCc2c1cc1n(c2=O)Cc2cc3cc(O)ccc3nc2-1 [HYDROXYCAMPTOTHECIN] | 4.91 | 15.2 | 5.52 | 5.53 | 29.2 | 71.6 | – | –
4 | CC(C)N(CCNc1nn2c(=O)c3cc(Br)ccc3nc2c2ccccc12)C(C)C | 13.6 | 10.6 | 11.7 | 12.7 | 11.4 | – | – | –
5 | CN(C)CCCNc1nn2c(=O)c3cc(Br)ccc3nc2c2ccccc12 | 5.48 | 3.35 | 2.2 | 3.25 | 7.13 | – | – | –
6 | O=c1c2cc(Br)ccc2nc2c3ccccc3c(NCCN3CCOCC3)nn12 | 7.85 | 9.9 | 11.3 | 10.8 | 8.8 | – | – | –
7 | O=c1c2cc(Br)ccc2nc2c3ccccc3c(NCCCN3CCOCC3)nn12 | 15.1 | 7.21 | 12.8 | 9.03 | 17.4 | – | – | –
8 | Cc1ccc2nc3c4ccccc4c(N4CCN(C)CC4)nn3c(=O)c2c1 | 70.6 | 34.2 | 55.2 | 60.5 | 85 | – | – | –
9 | CN1CCN(c2nn3c(=O)c4ccccc4nc3c3ccccc23)CC1 | 31.4 | 44.5 | 39.4 | 33.8 | 50.4 | – | – | –
10 | CCOC(=O)CNc1nn2c(=O)c3cc(Br)ccc3nc2c2ccccc12 | > 100 | > 100 | > 100 | > 100 | > 100 | – | – | –
11 | CCOC(=O)CCNc1nn2c(=O)c3cc(Br)ccc3nc2c2ccccc12 | > 100 | > 100 | > 100 | > 100 | > 100 | – | – | –
12 | CN(C)CCNc1nn2c(=O)c3ccccc3nc2c2ccccc12 | 12.1 | 8.71 | 10.2 | 7.47 | 13 | – | – | –
13 | Cc1ccc2nc3c4ccccc4c(NCCCN4CCOCC4)nn3c(=O)c2c1 | 21.6 | 20.7 | 24.1 | 9.78 | 24.2 | – | – | –
14 | CN(C)CCNc1nn2c(=O)c3cc(F)ccc3nc2c2ccccc12 | 7.49 | 6.6 | 4.68 | 4.62 | 7.92 | – | – | –
15 | CN1CCN(c2nn3c(=O)c4cc(Br)ccc4nc3c3ccccc23)CC1 | 43.7 | 40.4 | 41.1 | 77 | 73.5 | – | – | –
16 | O=c1c2ccccc2nc2c3ccccc3c(N3CCOCC3)nn12 | > 100 | > 100 | 92.3 | > 100 | > 100 | – | – | –
17 | CCN(CC)CCNc1nn2c(=O)c3cc(Br)ccc3nc2c2ccccc12 | 5.06 | 7.26 | 2.99 | 10.7 | 8.81 | – | – | –

Row | Structure (SMILES) | IC50 [1] [µM] | IC50 [2] [µM] | IC50 [3] [µM] | IC50 [4] [µM] | IC50 [5] [µM] | inhibition in vivo at 6 mg/kg [6] [%] | Activity [7] | Activity [8]
18 | CN(C)CCCNc1nn2c(=O)c3cc(Cl)ccc3nc2c2ccccc12 | 10.5 | 13.9 | 8.78 | 9.83 | 15.7 | – | – | –
19 | O=c1c2cc(Br)ccc2nc2c3ccccc3c(NCCN3CCCCC3)nn12 | 7.85 | 4.48 | 4.14 | 3.81 | 2.01 | – | – | –
20 | O=c1c2cc(Br)ccc2nc2c3ccccc3c(N3CCOCC3)nn12 | > 100 | > 100 | > 100 | > 100 | > 100 | – | – | –
21 | Cc1ccc2nc3c4ccccc4c(NCCN(C)C)nn3c(=O)c2c1 | 5.69 | 5.65 | 4.97 | 2.12 | 3.41 | – | – | –
22 | CN1CCN(c2nn3c(=O)c4cc(F)ccc4nc3c3ccccc23)CC1 | 77.7 | 26.1 | 51.9 | 34.8 | 44.9 | – | – | –
23 | O=c1c2cc(Cl)ccc2nc2c3ccccc3c(NCCCN3CCOCC3)nn12 | 19.9 | 23.1 | 18.3 | 8.85 | 34.6 | – | – | –
24 | Cc1ccc2nc3c4ccccc4c(NCCCN(C)C)nn3c(=O)c2c1 | 9.7 | 5.24 | 7.82 | 7.28 | 13.6 | – | – | –
25 | CCCCNc1nn2c(=O)c3cc(Br)ccc3nc2c2ccccc12 | > 100 | > 100 | > 100 | > 100 | > 100 | – | – | –
26 | O=c1c2ccccc2nc2c3ccccc3c(NCCCN3CCOCC3)nn12 | 40.2 | 14.5 | 30.5 | 27.9 | 53.8 | – | – | –
27 | CN(C)CCCNc1nn2c(=O)c3cc(F)ccc3nc2c2ccccc12 | 11.2 | 32.1 | 10.7 | 8.9 | 22.1 | – | – | –
28 | CN(C)CCCNc1nn2c(=O)c3ccccc3nc2c2ccccc12 | 17 | 10.7 | 11.5 | 14.5 | 20.2 | – | Dose-dependent effect | inactive
29 | CN(C)CCNc1nn2c(=O)c3cc(Cl)ccc3nc2c2ccccc12 | 5.11 | 4.82 | 4.89 | 3.46 | 5.6 | – | – | –
30 | Cc1ccc2nc3c4ccccc4c(N4CCOCC4)nn3c(=O)c2c1 | > 100 | > 100 | > 100 | > 100 | > 100 | – | – | –
31 | O=c1c2cc(F)ccc2nc2c3ccccc3c(N3CCOCC3)nn12 | > 100 | > 100 | > 100 | > 100 | > 100 | – | – | –
32 | O=c1c2cc(Br)ccc2nc2c3ccccc3c(NCCN3CCCC3)nn12 | 6.84 | 4.15 | 5.21 | 6.43 | 3.71 | – | – | –
33 | O=c1c2cc(F)ccc2nc2c3ccccc3c(NCCCN3CCOCC3)nn12 | 52 | 79.1 | 45.1 | 18.8 | 60.6 | – | – | –
